Results on 59 molecules are retold here after ChEMBL document CHEMBL1136003, “2-Amino-3-aroyl-4,5-alkylthiophenes: agonist allosteric enhancers at human A(1) adenosine receptors” (J Med Chem, 2002).

Test [1] deals with T1, Adenosine receptor A1 (Homo sapiens) (UniProt P30542).
T1 sequence (whole entry): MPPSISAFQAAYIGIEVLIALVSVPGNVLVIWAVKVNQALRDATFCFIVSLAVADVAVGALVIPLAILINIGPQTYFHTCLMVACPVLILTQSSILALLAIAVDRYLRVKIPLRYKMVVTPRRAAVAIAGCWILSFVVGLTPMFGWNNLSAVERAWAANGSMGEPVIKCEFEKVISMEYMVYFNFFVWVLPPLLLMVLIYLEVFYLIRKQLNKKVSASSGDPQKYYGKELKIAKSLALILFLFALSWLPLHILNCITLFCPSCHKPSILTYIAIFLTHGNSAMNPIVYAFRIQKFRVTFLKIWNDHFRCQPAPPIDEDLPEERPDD
Nature of the test: Allosteric enhancer activity score measured by its ability to stabilize the agonist-receptor-G protein ternary complex at a concentration of 100 uM. Type of test: functional. The method in brief: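 Candidate enhancer added (100 µM) for 5 min, then dissociation started with 8-cyclopentyltheophylline plus GTPγS. Residual bound agonist after 10 min counted by filtration. Score = 100 × (B − Bo)/(Beq − Bo).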

Test [2] addresses T1, Adenosine receptor A1 (Homo sapiens). Nature of the test: Inhibition of [3H]CPX binding to CHO-K cell membrane expressing human Adenosine A1 receptor. Type of test: cell membranes. Set-up: concentration or dose not given beside the values. The settings on record: concentration not given here. The method in brief:
(§1)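 Triplicate assays with membranes (15 µg protein) from CHO-K cells expressing human A1AR. Buffer was 10 mM HEPES pH 7.4 with 1 mM EDTA, adenosine deaminase 1 u/mL, [3H]CPX (4 nM in membrane aliquot), and enhancer added as 200 µM in 10% DMSO. Footnote gives enhancer at 100 µM. NECA defined nonspecific binding. Incubated 3 h at room temperature, then filtered and counted.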

The target is the same in test [3]. Nature of the test: Inhibition of [3H]CPX binding to membrane of CHO-K cells stably expressing human adenosine A1 receptors. The arrangement: concentration or dose not given beside the values. The settings on record: concentration not given here. Format: cell membranes. The method in brief:
as §1

Consider `Nc1sc2c(c1C(=O)c1cccc(Cl)c1)CCCC2`, for which the AE Score in test [1] is 70%. Besides, the inhibition (as a rule, the percentage by which the read-out fell short of the control) in test [2] amounted to 78%. Take `Nc1sccc1C(=O)c1ccccc1`: the AE Score in test [1] is 0.2%. The molecule also showed an inhibition in test [2] of 15%. With `CCOC(=O)c1c(N)sc2c1CCCC2`, the AE Score in test [1] stood at 3.5%. The molecule also showed an inhibition in test [3] of 53%. Take `Nc1sccc1C(=O)c1ccc(F)cc1`: the AE Score in test [1] is 0%. The same measure, in the same setting: in the case of `Cc1sc(C(=O)O)c(C(=O)c2ccccc2)c1C` it was 0%. Take `Nc1sc2c(c1C(=O)c1ccc(Br)cc1)CCCC2`: the AE Score in test [1] was 83%. The same molecule displayed an inhibition in test [3] of 61%. `Nc1sc2c(c1C(=O)c1cccc3ccccc13)CCCCC2`: in test [1], the AE Score stood at 81%.

As to `CCOC(=O)c1c(N)sc2c1CCC2`, the AE Score in test [1] came to 0.4%. In addition, in test [2], the inhibition is 58%. Regarding `Nc1sccc1C(=O)c1ccc(Cl)cc1`, in test [1], the AE Score was determined as 0%. The same measure, in the same setting: in the case of `Cc1sc(N)c(C(=O)c2cccc(Cl)c2)c1C` it was 14%; in that of `Nc1sc2c(c1C(=O)c1cccc(F)c1)CCC2`, 16%. As to `Nc1sc2c(c1C(=O)c1cccc(Br)c1)CCCCC2`, the AE Score in test [1] was found to be 78%. The inhibition in test [3] was found to be 7%. Regarding `Cc1sc(C(=O)O)c(C(=O)c2ccc(-c3ccccc3)cc2)c1C`, the AE Score in test [1] was found to be 0%.

As to `Cc1sc(N)c(C(=O)c2ccccc2)c1C`, the AE Score in test [1] came out at 9%. Consider `Nc1sc2c(c1C(=O)c1ccccc1)CCCCC2`, for which, in test [1], the AE Score worked out at 13%. Besides, in test [3], the inhibition was found to be 68%. Regarding `Nc1sc2c(c1C(=O)c1ccc3ccccc3c1)CCCCC2`, in test [1], the AE Score came out at 75%. On to `Nc1sc2c(c1C(=O)c1ccc3ccccc3c1)CCC2`, for which the AE Score in test [1] came to 31%. This molecule also yielded an inhibition in test [3] of 21%. Turning to `Nc1sc2c(c1C(=O)c1ccc(Cl)cc1)CCC2`, in test [1], the AE Score was found to be 70%. Take `N#Cc1ccc(C(=O)c2c(N)sc3c2CCCC3)cc1`: the AE Score in test [1] was determined as 19%. Also, the inhibition in test [3] is 21%. The corresponding values for `CCOC(=O)c1c(N)sc2c1CCCCC2` are 0.3% and 38%.

For the molecule `Nc1sccc1C(=O)c1cccc(Br)c1`, the AE Score in test [1] was 0.2%. For the molecule `Nc1sc2c(c1C(=O)c1ccccc1)CCC2`, the AE Score in test [1] stood at 20%. Further, the inhibition in test [2] is 56%. With `Cc1cccc(C(=O)c2c(N)sc(C)c2C)c1`, the AE Score in test [1] was 18%. Turning to `Nc1sc2c(c1C(=O)c1ccc(I)cc1)CCCC2`, the AE Score in test [1] was found to be 86%. Further, in test [3], the inhibition is 62%. `Nc1sccc1C(=O)c1ccc(Br)cc1`: in test [1], the AE Score turned out to be 0.8%. Turning to `COc1ccc(C(=O)c2c(N)sc3c2CCCCC3)cc1`, the AE Score in test [1] turned out to be 85%. On to `Nc1sc2c(c1C(=O)c1ccc(F)cc1)CCC2`, for which the AE Score in test [1] was found to be 22%. Also, the inhibition in test [2] was 40%.

For the molecule `Cc1sc(N)c(C(=O)c2ccc(-c3ccccc3)cc2)c1C`, the AE Score in test [1] amounted to 12%. With `Nc1sc2c(c1C(=O)c1ccccc1)CCCC2`, the AE Score in test [1] was 19%. This molecule also showed an inhibition in test [3] of 42%.

Regarding `Cc1sc(N)c(C(=O)c2cccc(C(F)(F)F)c2)c1C`, the AE Score in test [1] amounted to 19%. Moreover, in test [2], the inhibition is 42%. `Nc1sc2c(c1C(=O)c1ccc(F)cc1)CCCC2`: in test [1], the AE Score was found to be 17%. Besides, the inhibition in test [3] was 56%. For the molecule `Nc1sc2c(c1C(=O)c1ccc3ccccc3c1)CCCC2`, in test [1], the AE Score is 86%. Consider `Nc1sc2c(c1C(=O)c1cccc(F)c1)CCCC2`, for which the AE Score in test [1] amounted to 22%. Further, the inhibition in test [2] turned out to be 35%. For `Nc1sc2c(c1C(=O)c1ccc(-c3ccccc3)cc1)CCCCC2`, in test [1], the AE Score was determined as 88%. Take `Nc1sc2c(c1C(=O)c1cccc(Cl)c1)CCC2`: in test [1], the AE Score worked out at 13%. Besides, the inhibition in test [2] was found to be 56%. `COc1cccc(C(=O)c2c(N)sc3c2CCCCC3)c1`: the AE Score in test [1] came to 99%. This molecule also displayed an inhibition in test [3] of 13%. With `Cc1ccc(C(=O)c2c(N)sc3c2CCCC3)cc1`, in test [1], the AE Score is 19%. In test [3], this molecule had an inhibition of 36%.

For the molecule `Cc1sc(N)c(C(=O)c2cccc(Br)c2)c1C`, in test [1], the AE Score is 16%. Still for that read-out and setting: under `Nc1sc2c(c1C(=O)c1ccc(F)cc1)CCCCC2` stands 22%; under `Cc1sc(N)c(C(=O)c2cccc(F)c2)c1C`, 0%. On the same count and under the same terms, in the case of `Cc1sc(C(=O)O)c(C(=O)c2cccc(C(F)(F)F)c2)c1C` it was 0%. Still for that read-out and setting: under `Nc1sc2c(c1C(=O)c1ccc(-c3ccccc3)cc1)CCC2` stands 38%. For the molecule `Nc1sc2c(c1C(=O)c1ccc(I)cc1)CCCCC2`, the AE Score in test [1] is 96%. The inhibition in test [3] was 9%. Take `Nc1sc2c(c1C(=O)c1ccc(C3CCCCC3)cc1)CCCCC2`: in test [1], the AE Score stood at 77%. For the molecule `Nc1sc2c(c1C(=O)c1ccc(C3CCCCC3)cc1)CCCC2`, the AE Score in test [1] came to 99%. This molecule also showed an inhibition in test [3] of 47%. As for `Nc1sccc1C(=O)c1ccc(Cl)c(Cl)c1`, the AE Score in test [1] was determined as 1.7%. On the same count and under the same terms, under `Nc1sccc1C(=O)c1cccc(Cl)c1` stands 0%.

For `Nc1sccc1C(=O)c1ccc2ccccc2c1`, the AE Score in test [1] worked out at 3.2%. Same read-out and setting: under `Nc1sc2c(c1C(=O)c1ccc(Cl)cc1)CCCCC2` stands 65%. `Nc1sc2c(c1C(=O)c1cccc(Br)c1)CCCC2`: the AE Score in test [1] came out at 49%. The molecule also had an inhibition in test [2] of 49%. On to `Cc1cc(C)c(C(=O)c2c(N)sc(C)c2C)c(C)c1`, for which the AE Score in test [1] was determined as 0%. For the molecule `Nc1sc2c(c1C(=O)c1ccc(Br)cc1)CCC2`, in test [1], the AE Score amounted to 62%. Besides, the inhibition in test [2] turned out to be 20%. Take `Nc1sc2c(c1C(=O)c1cccc(Cl)c1)CCCCC2`: in test [1], the AE Score came out at 65%. Moreover, the inhibition in test [3] was found to be 10%. On to `Nc1sc2c(c1C(=O)c1cccc(Br)c1)CCC2`, for which the AE Score in test [1] was determined as 68%. In test [2], this molecule had an inhibition of 36%. As to `Nc1sccc1C(=O)c1cccc(F)c1`, in test [1], the AE Score turned out to be 0%. Turning to `Nc1sc2c(c1C(=O)c1ccc(Cl)cc1)CCCC2`, the AE Score in test [1] was determined as 68%. The inhibition in test [3] stood at 69%. Regarding `Nc1sc2c(c1C(=O)c1cccc(I)c1)CCCCC2`, the AE Score in test [1] was 86%.

For the molecule `Nc1sc2c(c1C(=O)c1ccc(Br)cc1)CCCCC2`, the AE Score in test [1] came out at 86%. In test [3], the inhibition was determined as 7%. As for `Nc1sc2c(c1C(=O)c1ccc(-c3ccccc3)cc1)CCCC2`, the AE Score in test [1] was found to be 33%.
